Screening data: PubChem, several laboratories
UBC13 polyUb – UBC13 polyubiquitin chain formation inhibitors, primary screen, biochemical, TR-FRET, uHTS | inhibition, % at 20 µM | actives 0.47% (n = 330,000) | AID 485273, 2010; in the data active = inhibition above about 45%, passing the limit was not always enough
Target sequence (P61088 whole entry, looked up): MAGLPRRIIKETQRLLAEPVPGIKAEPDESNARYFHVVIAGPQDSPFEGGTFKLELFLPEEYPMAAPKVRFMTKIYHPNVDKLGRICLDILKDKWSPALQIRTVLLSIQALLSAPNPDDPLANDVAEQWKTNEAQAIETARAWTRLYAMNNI
MEKK2 mut-MEK5 – MEK5 binding signal on mutant MEKK2 PB1, primary screen, biochemical, multiplex bead flow cytometry, Alexa488-MEK5; actives 0.35% (n = 290,000); percent response, % at 10 µM; Alexa488-MEK5 binding to MEKK2 mutant; in the data active = percent response above about 24%, passing the limit was not always enough
UCH37 inh – inhibitors of human UCH37 deubiquitinase, primary screen, biochemical, Ub-AMC cleavage, fluorescence; Ubiquitin carboxyl-terminal hydrolase isozyme L5 (Homo sapiens), Q9Y5K5; purified proteasome/UCH37; inhibition, % (test concentration not listed); actives 0.33% (n = 330,000); AID 588478, 2011;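 active = mean inhibition over replicate wells above about 20%, limit read from the data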
Target sequence (Q9Y5K5 whole entry, looked up): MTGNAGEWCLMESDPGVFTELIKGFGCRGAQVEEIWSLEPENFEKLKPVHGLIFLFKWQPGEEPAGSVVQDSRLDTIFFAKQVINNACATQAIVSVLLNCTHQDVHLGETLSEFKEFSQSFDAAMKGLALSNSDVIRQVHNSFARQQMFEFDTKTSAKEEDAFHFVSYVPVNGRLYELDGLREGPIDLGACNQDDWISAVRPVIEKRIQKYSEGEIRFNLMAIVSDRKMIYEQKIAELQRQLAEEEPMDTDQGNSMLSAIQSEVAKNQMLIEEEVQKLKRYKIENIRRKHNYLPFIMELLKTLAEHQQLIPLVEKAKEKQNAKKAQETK
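Material: human UCH37 enzyme supplied as purified proteasome complex / Amount: 0.15 nM proteasome as dispensed / Buffer or medium: pH 7.4 Tris-HCl (50 mM) with ovalbumin, ATP-MgCl2, DTT / Times: preincubation 30 min, reaction 25 min, room temperature / Technique: AMC fluorescence from Ub-AMC cleavage, excitation 355 nm, emission 460 nm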
Apaf1 inhib – inhibitors of human Apaf-1 apoptosome, primary screen, biochemical, DEVD-Rh110 fluorescence, uHTS; actives 0.71% (n = 330,000); reconstituted apoptosome caspase-3 activity; inhibition, % at 20 µM; Apoptotic protease-activating factor 1 (Homo sapiens), O14727; active = inhibition of at least 40% at 20 µM
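Assay system: Apoptosome proteins | Medium: pH 7.5 Hepes buffer with CHAPS, BSA, DTT | Also added: Cytochrome c and DEVD-Rh110 substrate | Times: 30 min plus 50 min, RT | Detection: Rhodamine 110 fluorescence at Ex 480/Em 540 nm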
MEKK3 PB1 HTS – modulators of MEKK3-MEK5 PB1 binding, primary screen, biochemical, wildtype MEKK3, multiplex bead flow cytometry, Alexa488-MEK5; bead-based flow cytometry, Alexa488-MEK5 binding to MEKK3; actives lie on both sides; 0 = blocked by unlabeled MEK5, 100 = vehicle; actives 1.4% (n = 290,000); binding response (% of control), % at 10 µM; Mitogen-activated protein kinase kinase kinase 3 (Homo sapiens), Q99759;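 active = binding response more than 3 SD above or below the average of its plate-row segment, actives on both sides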;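 also: Alexa488 bead fluorescence after subtracting the streptavidin-only scavenger bead signal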
MEKK2wt PB1 HTS – modulators of MEK5 binding to wildtype MEKK2, primary screen, biochemical, multiplex bead flow cytometry, Alexa488-MEK5; Mitogen-activated protein kinase kinase kinase 2 (Homo sapiens), Q9Y2U5; Alexa488-MEK5 binding to MEKK2 WT; actives lie on both sides; binding response (% of control), % at 10 µM; actives 1.1% (n = 290,000); in the data active = binding response below about 67% or above about 130%
Of the large screens only hits and unclear results are named; the others gave an inactive call. Shown are actives, neighbours in structure and some others; about 3% of the full set was active somewhere.

Cc1cc(NS(=O)(=O)c2ccc(NC(=O)CSc3nc4ncc(Br)cc4[nH]3)cc2)nc(C)n1	none
CCCC(=O)Nc1nnc(CCN2CCCCC2)s1	none
N#CC[C@H](Cc1ccccc1)N1CC[C@@H](NC(=O)OCc2ccccc2)CCC1=O	UCH37 inh 23
COc1ccc(C[C@H]2CN3C(=NC[C@@H]3Cc3ccccc3)N2C[C@H](C)NC(=O)CCC2CCCCC2)cc1	Apaf1 inhib 52 (no result: UCH37 inh)
Cc1cc(OC(C)C(=O)N2C[C@H]3C[C@@H](C2)c2cccc(=O)n2C3)c2c(C)c(C)c(=O)oc2c1 (some centres undefined)	none
O=C(NCCCN1CCN(Cc2ccccc2)CC1)C1CCN(c2nnc(-n3cccc3)s2)CC1	MEKK2 mut-MEK5 56, MEKK2wt PB1 HTS 197
CC12CCC(=O)N1C(C(=O)OCC(=O)Nc1ccc(C(F)(F)F)cc1)CS2 (centres undefined)	none (no result: MEKK2 mut-MEK5, MEKK3 PB1 HTS, MEKK2wt PB1 HTS)
O=C(NC1CCCCC1)c1ccc(Br)o1	none
O=C(OCC(=O)N1CCC(c2ccccc2)=N1)c1ccc([N+](=O)[O-])s1	Apaf1 inhib 52 (no result: MEKK2 mut-MEK5, MEKK3 PB1 HTS, MEKK2wt PB1 HTS)
COc1cc(C(=O)N2CCN(CCCc3ccccc3)CC2)cc(OC)c1OC	none (no result: MEKK2 mut-MEK5, MEKK3 PB1 HTS, MEKK2wt PB1 HTS)
CCn1nc(C)c(CN2CCC(C(=O)Nc3cccc(-c4cccc(Cl)c4)c3)CC2)c1C	MEKK2wt PB1 HTS 146
COc1cc(OC)cc(N(C(=O)c2snc(C(N)=O)c2N)C(C(=O)NCC2CCCO2)c2ccc(C)o2)c1 (centres undefined)	none (no result: UCH37 inh)
Nc1cc(N2CCCC2)c(Cl)cc1[N+](=O)[O-]	Apaf1 inhib 43
N#Cc1ccccc1S(=O)(=O)N1CCN(CC(O)c2ccccc2)CC1 (centres undefined)	none
O=C(NCc1ccco1)C1CC(c2c(Cl)cccc2Cl)=NO1 (centres undefined)	none
COc1cc(OC)c2c(C)cc(=O)oc2c1C(CCN1CCOCC1)c1ccc2c(c1)OCO2 (centres undefined)	none
CCOc1ccc(NC(=O)Cn2c(=O)oc3ccccc32)cc1	UCH37 inh 30.5
Cc1cc(-n2nc(C)cc2C)nc(NS(=O)(=O)c2ccccc2Cl)n1	MEKK2wt PB1 HTS 21
COc1ccc(CCC(=O)Nc2nnc(C(C)(C)C)s2)cc1	none
CCOC(=O)c1nc2cc3n(c(C)c-2c1C)C(C)C(C)=C3C (centres undefined)	MEKK3 PB1 HTS 127.0
O=C(/C=C/c1cccc(O)c1)c1ccc(N2CCOCC2)cc1	MEKK2wt PB1 HTS -4.0
COC(=O)c1ccccc1NC(=O)C1CC(=O)N(c2ccc(F)cc2)C1 (centres undefined)	none
CCO[C@@H]1OC(C(=O)Nc2ccccc2)=C[C@H](c2ccccc2)[C@H]1CCCO	none (no result: UCH37 inh)
CC(C)NC(=O)Nc1cccc2c1O[C@H](CN(C)C(=O)NC(C)C)[C@@H](C)CN([C@H](C)CO)C2=O	UCH37 inh 20 (no result: MEKK2 mut-MEK5, MEKK3 PB1 HTS, MEKK2wt PB1 HTS)
CC1CCCCN1CCCNC(=O)C1CCN(c2nnc(-n3cccc3)s2)CC1 (centres undefined)	MEKK2wt PB1 HTS 150
Cc1cc(C)n2[nH]c(=O)c(N=Nc3ccc(S(N)(=O)=O)cc3)c2n1	UCH37 inh 24.6
CC1=CC(=C2N=C(c3ccccc3)OC2=O)C=C(C)O1	none
CCC(=O)/C=C1/Sc2ccc(OC)cc2N1CC	none
CC1CCCC(NCC(O)COC(c2ccc(F)cc2)c2ccc(F)cc2)C1C (centres undefined)	MEKK2wt PB1 HTS 143
CC(=O)O[C@]1(C(C)=O)CCC2C3C=C(C)C4=CC(=O)CC[C@]4(C)C3CC[C@@]21C (some centres undefined)	none
O=[N+]([O-])c1ccc(-c2ccc(/C=N/Nc3nc(NCc4ccccc4)nc(N4CCOCC4)n3)o2)cc1	MEKK2wt PB1 HTS 14.0 (no result: UCH37 inh)
C=CCn1cc(/C=N/Nc2nc3ccccc3[nH]2)c2ccccc21	MEKK2wt PB1 HTS 232.0 (no result: UCH37 inh)
Cc1cccc(-n2c(=O)c3ccccc3n3c(=S)[nH]nc23)c1C	none
O=C(c1ccco1)N1CCN(S(=O)(=O)N2CCOCC2)CC1	none
CCCCn1c(N)c(N(CC)C(=O)C(c2ccccc2)c2ccccc2)c(=O)[nH]c1=O	MEKK2 mut-MEK5 64.0
Cc1ccc(Nc2nc(N/N=C/c3c[nH]c4ccccc34)nc(N3CCOCC3)n2)cc1	MEKK3 PB1 HTS 145.0 (no result: UCH37 inh)
O=C(CC1SCCNC1=O)Nc1ccccc1Cl (centres undefined)	none
Cc1ccc(-c2csc3nc[nH]c(=S)c23)cc1	none
CCN(CC)c1ccc(-c2sc(Nc3ccccc3)n[n+]2-c2ccc(F)cc2)cc1	MEKK2 mut-MEK5 76, MEKK2wt PB1 HTS 33
COc1ccc(Cl)cc1NC(=S)N1CCC(c2ccc(C)cc2)C1 (centres undefined)	none
Cc1cc(NS(=O)(=O)c2ccc(NC(=O)CSc3nc4ncc(Cl)cc4[nH]3)cc2)nc(C)n1	MEKK2wt PB1 HTS -4.0 (no result: UCH37 inh)
CCCC(=O)C1=C(O)C(C(=O)OC)C(C)(C)CC1=NCc1ccccc1 (centres undefined)	none
CCOC(=O)c1[nH]c(C)c(/C(O)=C2\C(=O)C(=O)N(CCN(C)C)C2c2ccncc2)c1C (centres undefined)	UCH37 inh 29
Cc1ccc(C2CC(=O)C(C=NCCN3CCN(C(=S)Nc4ccccc4)CC3)=C(O)C2)cc1 (centres undefined)	none
CC(=O)Nc1cc(OC(C)=O)c2nonc2c1OC(C)=O	Apaf1 inhib 98
COC(=O)CCC(=O)OC1(C)C(=O)C2=CN(c3ccc(OC)cc3)C(c3ccc(OC)cc3)=CC2=C(Br)C1=O (centres undefined)	MEKK2wt PB1 HTS -6.0
COC(=O)c1ccccc1NC(=O)N1CCN(c2ccccc2)CC1	none
O=C(COC(=O)c1cccc(Cl)c1Cl)NCc1cccs1	none (no result: MEKK2 mut-MEK5, MEKK3 PB1 HTS, MEKK2wt PB1 HTS)
CN1\C(=C/C=C/C=C/C=[N+](C)C)C(C)(C)c2ccccc21	MEKK2wt PB1 HTS -3.0 (no result: UBC13 polyUb, Apaf1 inhib)
CCN(CC)S(=O)(=O)c1cc(NC(=O)c2n[nH]c(=O)c3ccccc23)ccc1C	MEKK2wt PB1 HTS -3.0
